This passage reports cytotoxicity results from ChEMBL document CHEMBL4513216, “Probing the Open Global Health Chemical Diversity Library for Multistage-Active Starting Points for Next-Generation Antimalarials” (ACS Infect Dis, 2020).

A short description of this data set: Toxicity liver stage against HepG2, at 10uM. The following applies: human, HepG2-A16-CD81EGFP cells; read-out: INHIBITION
It is filed as cell-based. The arrangement: test concentration 10 uM, cell line HepG2-A16-CD81EGFP. A digest of the protocol: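 Uninfected HepG2-A16-CD81EGFP cells, 3 × 10^3 per well, 1536-well, plated on prespotted compound at 10 μM final, parasite-free screening media added to match infected plates; puromycin 10 μM positive, DMSO 0.5% negative; run in parallel with 48 h PbLuc assay at 37 °C, 5% CO2; viability by CellTiter-Glo luminescence, normalized to controls.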
For `CCCc1ccc2oc(C(=O)N3CCN(CCC(N)=O)CC3)c(C)c2c1`, the cytotoxicity at 10 µM is 0.424%.
Then `CCCn1nnnc1COc1cc(OC)ccc1C(=O)OC`, with -2.04%; and `O=C(NC[C@H]1OC[C@@H](NC2CCC2)[C@@H]1O)c1cccs1`, with 1.76%.
As for `c1ccc(-c2nnc([C@H]3CCN(C4CCOCC4)C3)o2)cc1`, the figure is -1.05%.
Then `CCC1CN(CC(=O)NCCN2CCCC2)c2ccccc2S1` (stereo unspecified), with -13.1%.
As for `COCCNC(=O)c1cccnc1Sc1cc(OC)ccc1OC`, the cytotoxicity at 10 µM came out at 0.734%.
As for `Cc1ccc(-c2nnc(CN3CCN(c4ccccn4)CC3)o2)cc1`, the figure is -5.34%.
As for `CN1CC[C@H](N(C)Cc2ccccc2)C[C@H](O)C1`, the figure is -0.895%; as for `O=S(=O)(NCC(O)c1cccs1)c1ccccc1Cl` (stereo unspecified), -67%; as for `O=C1CC[C@@H]2[C@@H](CCN2C(=O)C2CCOCC2)N1CC1CC1`, 10.9%.
As for `COc1cccc(S(=O)(=O)N2CCCc3c(OC)nn(C)c3C2)c1`, the figure is -120%; as for `Cc1ccnc(OC[C@]23COC[C@H]2CN(C(=O)c2ncccn2)C3)n1`, -3.18%.
Turning to `CCOCC1CN(C(=O)c2ccco2)Cc2cnn(C)c21` (stereo unspecified), the cytotoxicity at 10 µM was 6.14%.
Then `Cc1ccc(N2CCc3ncc(CNc4ccccn4)n3CC2)nn1`, with 5.41%; and `O=C(O)c1nnn(-c2ccc(C(F)(F)F)cc2)c1-c1ccncc1`, with 7.33%; and `CCOCCCNC(=O)CN(c1ccc(C)c(C)c1)S(C)(=O)=O`, with 7.74%.
Then `Cn1cc(C(=O)NC[C@@H]2OC[C@H]3CN(S(C)(=O)=O)CC[C@H]32)cn1`, with -9.12%; and `COc1ccc(C2=Nn3c(CCCN)nnc3-c3ccccc3C2)cc1`, with 3.07%.
As for `CSCc1cccc(S(=O)(=O)NCCCN2CCOCC2)c1`, the figure is -8.63%.
In the case of `O[C@@H]1C[C@H]2CN(Cc3ccccc3)[C@H](Cc3ccccc3)CN2C1`, the cytotoxicity at 10 µM was -0.658%.
As for `Cc1cccc(CNC(=O)CC2CCN(Cc3ccccn3)CC2)n1`, the figure is 10.1%; as for `CCN1CCCC1CNCc1cc2cc(OC)c(OC)cc2[nH]c1=O` (stereo unspecified), 2.63%; as for `Cc1ccc(N2CCOC(C)(C(=O)N(C)C)C2)nn1` (stereo unspecified), -4.43%.
For `COc1ncc(CN(C)C2CCN(C(C)C)CC2)cn1`, the cytotoxicity at 10 µM was found to be 5.15%.
`O=C(NCc1ccccn1)c1cnc(C2CCCN2)cn1` (stereo unspecified): the cytotoxicity at 10 µM worked out at 3.62%.
Then `COc1ccccc1-c1ccccc1CC1(C(=O)O)CCNCC1`, with -0.782%; and `Cc1cc(C2CCCCN2C(=O)c2cccn2C)nc2nccn12` (stereo unspecified), with -17.6%.
As for `Cc1cc(C(N)=O)nc(C2(C)CCCN2Cc2cnn(C)c2)n1` (stereo unspecified), the figure is -23.6%; as for `CNc1cc(C2CCCN(Cc3ccccc3OCC(=O)O)C2)ccn1` (stereo unspecified), -24.8%; as for `CNCC(=O)N1CCCCC1c1nccc(C)n1` (stereo unspecified), -15.4%.
As for `CC(=O)N1CCN(c2cc(CCNC(=O)C(C)C)nc(C3CC3)n2)CC1`, the figure is -21.3%.
Turning to `CC1CS(=O)(=O)CCN1Cc1ccccc1OCC(F)(F)F` (stereo unspecified), the cytotoxicity at 10 µM is -4.86%.
Then `CC(C)n1nc2c(cc1=O)CN(CC1CCCCO1)CC2` (stereo unspecified), with 14.5%; and `CC(c1nc(-c2cccnc2)no1)N(C)CCCOc1ccccc1` (stereo unspecified), with -2.14%; and `CN(Cc1nnc2n1CCC2)C(=O)c1ccc(=O)n(C)n1`, with -8.16%.
As for `N#CC(NC(=O)CNC(=O)c1ccccc1)c1ccsc1` (stereo unspecified), the figure is 1.8%; as for `O=C(NCCNc1ccccn1)NC1CCCC1`, -5.81%.
As for `COCc1nc(C(=O)OCC2CCN(c3ccccc3)C2)cs1` (stereo unspecified), the figure is -1.31%.
With `O=C(NCCc1ccn(-c2ccc(F)cc2)n1)C1CCCOC1` (stereo unspecified), the cytotoxicity at 10 µM was determined as 6.65%.
Then `O=C(NCCN1CCOCC1)N(CCCO)C1CCCc2ccccc21` (stereo unspecified), with -9.69%; and `CNS(=O)(=O)c1ccc(CNC(=O)N(C)CC(C)C)cc1`, with 1.08%; and `CC(C)C(Sc1cccs1)C(=O)NCc1cccnc1` (stereo unspecified), with -5.15%.
Consider `COc1ccccc1CN(CC1CCCO1)C(=O)c1csnn1` (stereo unspecified), for which the cytotoxicity at 10 µM is -0.636%.
Then `CNC(=O)c1ccc(S(=O)(=O)NCCc2ccccn2)cc1`, with -14.3%.
Then `c1ccc2sc(NCC3(N4CCOCC4)CCSC3)nc2c1` (stereo unspecified), with 0.375%; and `COCc1nc2cc(NCc3ccncc3)ccc2o1`, with -3.3%.
As for `CC(CNC(=O)N1CCN(c2cnccn2)CC1)Cc1cccs1` (stereo unspecified), the figure is 1.7%.
For `N#Cc1cccc(NC(=O)N[C@H](CO)c2ccccc2)c1`, the cytotoxicity at 10 µM was -12.2%.
Then `N#Cc1ccc(OCCOc2ccccc2C(=O)N2CCOCC2)cc1`, with -7.38%; and `CS(=O)(=O)NCC1CCCN(Cc2ccc(F)c3cccnc23)C1` (stereo unspecified), with -12.6%; and `COc1cc(C)sc1C(=O)N1CCC(Nc2cccnc2)CC1`, with -5.07%.
As for `Cc1cc(NC(C)c2n[nH]c(C)n2)n2nc(C)c(C)c2n1` (stereo unspecified), the figure is -11.4%; as for `CC(C)=CCCC1(C)CCC(=O)N(CCNc2nc(C)cc(=O)[nH]2)C1` (stereo unspecified), 3.18%.
As for `COc1ccccc1C(=O)C1CCCN(c2cc(C#N)ccn2)C1` (stereo unspecified), the figure is 7.56%; as for `COc1nc(C)c(C(=O)N2CCC(C(O)Cc3ccccc3)CC2)s1` (stereo unspecified), 4.18%.
For `NC1(C(=O)N2CCC(c3cc(-c4ccccc4Cl)n[nH]3)CC2)CCC1`, the cytotoxicity at 10 µM is -3.66%.
Then `Cc1ccc(C(=O)N2CC(Oc3ccccc3C)C2)s1`, with 17.1%.
As for `CCc1nccn1CCCNC(=O)CN1CCN(c2ncccn2)CC1`, the figure is -7.54%.
As for `CSc1ccc(CN(CCO)C(=O)CCNC(C)=O)cc1`, the figure is 5.42%; as for `Cc1ccc(OCC2CCCN(C(=O)CCn3ccccc3=O)C2)cc1` (stereo unspecified), -4.27%; as for `CC(C)(CN1CCC(Cc2ccc(C(=O)O)cc2)C1)N1CCOCC1` (stereo unspecified), 2.17%.
With `CC(Cc1cn(CCc2n[nH]c(=O)[nH]2)nn1)c1ccccc1` (stereo unspecified), the cytotoxicity at 10 µM is -0.591%.
Then `Cc1nnsc1CN(C)C(=O)c1ccc(CSc2nnc[nH]2)o1`, with -3.33%; and `Cn1cc(Cl)cc1C(=O)N1CCC2(CCCN(CC3CC3)C2=O)C1` (stereo unspecified), with 1.96%; and `Cc1nc2c(c(N3CCC(CCn4cccn4)CC3)n1)CCNCC2`, with 4.3%.
For the molecule `CCS(=O)(=O)N[C@H]1CN(CC(C)(C)N2CCOCC2)C[C@@H]1C1CC1`, the cytotoxicity at 10 µM worked out at 1.04%.
Then `CC(C)=CCN1C[C@@H]2CN(C(=O)c3cnccc3C)C[C@]2(C(=O)O)C1`, with 2.85%; and `Cc1cc(C(F)(F)F)cc(=O)n1CCn1cc(Cl)cn1`, with 0.382%.
As for `CC(C)(C)N1CC(C(=O)N2CC(Oc3ccc(F)cc3)C2)CC1=O` (stereo unspecified), the figure is 1.88%.
Then `c1ccc(C2CCCN(Cc3cc4n(n3)CCNC4)CC2)cc1` (stereo unspecified), with 1.9%.
`Cc1ccc(OCC2CCCN(C(=O)Cn3ccccc3=O)C2)cc1` (stereo unspecified): the cytotoxicity at 10 µM is 0.55%.
As for `COCCN1CCCC(c2nc3c([nH]2)CC(C)(C)CNC3=O)C1` (stereo unspecified), the figure is -11.6%; as for `Cc1cccnc1NCCNC(=O)[C@H]1CNC[C@@H](C(=O)N2CCCC2)C1`, -11.3%; as for `COc1ncccc1C(=O)NCC(C)Oc1cccnc1` (stereo unspecified), -8.45%.
Then `COCCN(C)C(=O)Cn1cccc(OC)c1=O`, with -14.8%; and `Cc1cnn(CCNCC(=O)NCc2ccccc2)c1`, with -4.25%; and `CC(NC(=O)NCC1(N2CCCCC2)CCCCC1)c1nncn1C` (stereo unspecified), with -9.78%.
Then `Clc1ccccc1-c1nc(CNCCn2cccn2)cs1`, with -3.45%; and `O=C(c1cnc(-c2cccs2)s1)N1CCCN2CCCC2C1` (stereo unspecified), with -13.9%.
Consider `Cc1cccc(C(=O)NCc2ccnc(N(C)C)c2)n1`, for which the cytotoxicity at 10 µM worked out at 3.22%.
As for `Cn1cnnc1C1CCCN(C(=O)NCCNc2ccccn2)C1` (stereo unspecified), the figure is 2.21%.
Turning to `CC(=O)NC1CCN(c2cnc(C3CCNCC3)cn2)CC1`, the cytotoxicity at 10 µM is 8%.
As for `CN(C)CCN(Cc1ccccn1)Cc1ccnn1C1CCCCO1` (stereo unspecified), the figure is 1.6%; as for `Cc1c[nH]nc1C1CCCN1Cc1nccn1C` (stereo unspecified), -3.34%.
As for `CS(=O)(=O)N1CCO[C@@H]2CN(Cc3ccncc3)C[C@@H]2C1`, the figure is 4.5%; as for `CCc1nc2ccccc2c(=O)n1CC1(O)CCN(C(=O)C2CC2)CC1`, -18.3%; as for `Cc1occc1C(=O)N1CCOCC2(CCN(Cc3nccs3)C2)C1` (stereo unspecified), -6.34%.
Turning to `NCCc1c(-c2ccccc2)[nH][nH]c1=O`, the cytotoxicity at 10 µM amounted to 5.95%.
For the molecule `CN(C)C(=O)[C@H]1C[C@H]2[C@H](CCN2Cc2ccc3c(c2)OCO3)O1`, the cytotoxicity at 10 µM is 2.36%.
Then `Fc1cnc(N2CC[C@@H]3O[C@@H](COCc4ccccn4)CC[C@@H]32)nc1`, with 1.9%; and `CN1CCCc2cc(-c3cncn3CC(=O)NC(C)(C)C)ccc21`, with -28.9%.
As for `Cc1cccc(CN2CC[C@@H]3[C@@H](CO[C@H]3CNc3ncccn3)C2)n1`, the figure is -5.55%; as for `COCC1CC2(CCN(Cc3cnn(C)c3)CC2)CN1c1ncccn1` (stereo unspecified), -8.19%; as for `Cc1noc(C)c1CN1CCO[C@H]2CN(Cc3cncn3C)C[C@H]21`, -1.62%.
Regarding `CN1CCC(NC(=O)[C@H]2CC[C@@H]3[C@@H](CCN3c3ncccn3)O2)CC1`, the cytotoxicity at 10 µM was found to be 7.43%.
With `C=c1ccoc1=C1NN=C(CNCC2CCCN2c2cccnn2)O1` (stereo unspecified), the cytotoxicity at 10 µM was -13.7%.
